Experimental data from ChEMBL document CHEMBL1133719, “Synthesis and preliminary biological evaluations of CC-1065 analogues: effects of different linkers and terminal amides on biological activity” (J Med Chem, 2000).
Values joined by “and” are separate entries in the source; they are usually repeats but may differ in a detail not shown here. Equal entries are not always repeated.

Experiments:
MCF7 = experiment: Cytotoxicity against NCI tumor panel, MCF-7 breast cancer cell line; format: functional, cell-based; details: Homo sapiens
In short: (§1)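 Performed by NCI with the sulforhodamine B (SRB) method on its human tumour cell panel, using a 48-h drug incubation.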

SNB-75 = experiment: Cytotoxicity against NCI tumor panel, SNB-75 CNS cancer cell line; format: functional, cell-based; details: Homo sapiens; in short: as §1
Mus musculus [1] = experiment: Antitumor activity in mice bearing B16BL6 melanoma at a dose of 50 ug/kg; survivors for 90 days was reported; format: functional
In short: (§2)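 B16BL6 cells were cultured as monolayers, and 10⁶ cells were injected ip on day 0 into female BDF1 mice (4-6 weeks, 8 per group). Drug in dimethylacetamide was diluted in DMA/Cremophor/water (1:5:44) and 0.1 mL given ip on days 1, 5 and 9. %ILS came from median survival of dying animals; 90-day survivors were counted; mean weight change covered days 1-10.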

Mus musculus [2] = experiment: Antitumor activity in BDF1 male mice bearing L1210 Leukemia at a dose of 70 ug/kg; format: functional
In short: (§3)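 Male BDF1 mice, 4-6 weeks old, 6 per group, were given 10⁵ L1210 cells ip on day 0. Drug in DMF was diluted in 30% DMSO/0.5% glucose and given ip on days 1, 5 and 9. %ILS = (T/C − 1) × 100 on median survival of dying animals only; 30-day survivors noted separately. Group weight change was taken from day 0 to the lowest-weight day.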

SK-OV-3 = experiment: cytotoxicity against NCI tumor panel, SK-OV-3 ovarian cancer cell line; format: functional, cell-based; details: Homo sapiens; in short: as §1
NCI-H23 = experiment: Cytotoxicity against NCI tumor panel, NCI-H 23 non small-cell lung cancer cell line; format: functional, cell-based; details: Homo sapiens; in short: as §1
SK-MEL-28 = experiment: Cytotoxicity against NCI tumor panel, SK-MEL28 melanoma cancer cell line; format: functional, cell-based; details: Homo sapiens; in short: as §1
SW-620 = experiment: Cytotoxicity against NCI tumor panel, SW_620 colon cancer cell line; format: functional, cell-based; details: Homo sapiens; in short: as §1
NCI/ADR-RES = experiment: Cytotoxicity against NCI tumor panel, NCI/ADR-RES breast cancer cell line; format: functional, cell-based; details: Homo sapiens; in short: as §1
COLO 205 = experiment: Cytotoxicity against NCI tumor panel, COLO 205 colon cancer cell line; format: functional, cell-based; details: Homo sapiens
In short: (§4)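 NCI cell-line panel screen run by the National Cancer Institute; sulforhodamine B (SRB) readout after 48-h drug incubation.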

PC-3 = experiment: Cytotoxicity against NCI tumor panel, PC-3 prostate cancer cell line; format: functional, cell-based; details: Homo sapiens; in short: as §1
UACC-257 = experiment: Cytotoxicity against NCI tumor panel, UACC-257 melanoma cancer cell line; format: functional, cell-based; details: Homo sapiens; in short: as §1
SR = experiment: Cytotoxicity against NCI tumor panel, SR leukemia cell line; format: functional, cell-based; details: Homo sapiens; in short: as §1
EKVX = experiment: Cytotoxicity against NCI tumor panel, EKVX non small-cell lung cancer cell line; format: functional, cell-based; details: Homo sapiens; in short: as §4
A498 = experiment: Cytotoxicity against NCI tumor panel, A-498 renal cancer cell line; format: functional, cell-based; details: Homo sapiens; in short: as §4
HCT-116 = experiment: Cytotoxicity against NCI tumor panel, HCT116 colon cancer cell line; format: functional, cell-based; details: Homo sapiens; in short: as §4
Hs-578T = experiment: Cytotoxicity against NCI tumor panel, HS 578T breast cancer cell line; format: functional, cell-based; details: Homo sapiens; in short: as §1
Mus musculus [3] = species on record: Mus musculus; experiment: Mean body weight change between 1-10 days; format: functional
In short: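 Female BDF1 mice (4-6 weeks old, 8 per group) were inoculated ip with 10⁶ B16BL6 melanoma cells on day 0. Drugs in dimethylacetamide were diluted in DMA:Cremophor:water (1:5:44) and given ip at 0.1 mL on days 1, 5 and 9 (doses per kg). Read-outs were %ILS = (T/C − 1) × 100 on median survival of dying animals only, mean body weight change from day 1 to day 10 (g/mouse), and 90-day survivors.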

NCI-H322M = experiment: Cytotoxicity against NCI tumor panel, NCI-H322M non small-cell lung cancer cell line; format: functional, cell-based; details: Homo sapiens; in short: as §1
BT-549 = experiment: Cytotoxicity against NCI tumor panel, BT-549 breast cancer cell line; format: functional, cell-based; details: Homo sapiens; in short: as §4
HL-60 = experiment: Cytotoxicity against NCI tumor panel, HL-60(TB) leukemia cell line; format: functional, cell-based; details: Homo sapiens; in short: as §4
Mus musculus [4] = experiment: Antitumor activity was tested in mice and percent increase of life span at a dose of 50 ug/kg was reported; format: functional; in short: as §2
Mus musculus [5] = experiment: Antitumor activity in BDF1 male mice bearing L1210 Leukemia at a dose of 42 ug/kg; survivors for 30 days was reported; format: functional; in short: as §3
Mus musculus [6] = species on record: Mus musculus; experiment: Hematological effects in female CDF1 mice at the dose of 50ug, in white blood cells; format: functional
In short: (§5)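 Non-tumor-bearing female CDF1 mice, 10 per group. Drugs were dissolved in DMSO, diluted in 30% DMSO/0.5% glucose, and given as a single ip dose on day 1 (doses per kg). Blood was sampled on day 27 for WBC, platelet, RBC and MCHC counts. Values are medians of 10 mice.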

Mus musculus [7] = species on record: Mus musculus; experiment: Hematological effects in female CDF1 mice at the dose of 50 ug, in platelet cells; format: functional; in short: as §5
OVCAR-3 = experiment: Cytotoxicity against NCI tumor panel, OVCAR-3 ovarian cancer cell line; format: functional, cell-based; details: Homo sapiens; in short: as §1
SF-539 = experiment: Cytotoxicity against NCI tumor panel, SF-539 CNS cancer cell line; format: functional, cell-based; details: Homo sapiens; in short: as §1
LOX IMVI = experiment: Cytotoxicity against NCI tumor panel, […] melanoma cancer cell line; format: functional, cell-based; details: Homo sapiens; in short: as §1
M14 = experiment: Cytotoxicity against NCI tumor panel, M14 melanoma cancer cell line; format: functional, cell-based; details: Homo sapiens; in short: as §1
786-0 = experiment: Cytotoxicity against NCI tumor panel, 786-0 renal cancer cell line; format: functional, cell-based; details: Homo sapiens; in short: as §4
OVCAR-8 = experiment: Cytotoxicity against NCI tumor panel, OVCAR-8 ovarian cancer cell line; format: functional, cell-based; details: Homo sapiens; in short: as §1
ACHN = experiment: Cytotoxicity against NCI tumor panel, ACHN renal cancer cell line; format: functional, cell-based; details: Homo sapiens; in short: as §4

Q: For `CC(=O)Nc1ccc2[nH]c(C(=O)Nc3ccc4[nH]c(C(=O)N5CC(CCl)c6c5cc(O)c5ccccc65)cc4c3)cc2c1` (configuration not stated), which IC50 (MCF7) is on record?
A: 0.476 nM

Q: What about the IC50 (SNB-75) of the same molecule?
A: 0.513 nM

Q: What about the No. of survivors (Mus musculus [1]) of the same molecule?
A: 0

Q: What about the No. of survivors (Mus musculus [2]) of the same molecule?
A: 1

Q: And the IC50 (SK-OV-3)?
A: 4.33 nM

Q: What about the IC50 (NCI-H23) of the same molecule?
A: 1.36 nM

Q: And the IC50 (SK-MEL-28)?
A: 2.21 nM

Q: What about the IC50 (SW-620) of the same molecule?
A: 2.36 nM

Q: And the IC50 (NCI/ADR-RES)?
A: 8.56 nM

Q: And the IC50 (COLO 205)?
A: 2.99 nM

Q: And the IC50 (PC-3)?
A: 2.03 nM

Q: And the IC50 (UACC-257)?
A: 2.46 nM

Q: And the IC50 (SR)?
A: 0.562 nM

Q: And the IC50 (EKVX)?
A: 2.39 nM

Q: What about the IC50 (A498) of the same molecule?
A: 3.95 nM

Q: And the IC50 (HCT-116)?
A: 0.495 nM

Q: And the IC50 (Hs-578T)?
A: 1.63 nM

Q: And the Weight (Mus musculus [3])?
A: 1.1 g and 0.3 g and 0.9 g

Q: What about the IC50 (NCI-H322M) of the same molecule?
A: 2.13 nM

Q: And the IC50 (BT-549)?
A: 3.29 nM

Q: What about the IC50 (HL-60) of the same molecule?
A: 1.4 nM

Q: And the ILS at 0.05 mg/kg (Mus musculus [4])?
A: 59%

Q: What about the No. of survivors (Mus musculus [5]) of the same molecule?
A: 0

Q: And the WBC (Mus musculus [6])?
A: 13.1 10e3 ul-1

Q: What about the Platelet (Mus musculus [7]) of the same molecule?
A: 1.1 10e6 ul-1

Q: And the IC50 (OVCAR-3)?
A: 3.51 nM

Q: What about the IC50 (SF-539) of the same molecule?
A: 1.24 nM

Q: What about the IC50 (LOX IMVI) of the same molecule?
A: 0.577 nM

Q: What about the IC50 (M14) of the same molecule?
A: 1.48 nM

Q: And the IC50 (786-0)?
A: 1.66 nM

Q: And the IC50 (OVCAR-8)?
A: 1.6 nM

Q: What about the IC50 (ACHN) of the same molecule?
A: 1.28 nM
